Activity calls are given as the source filed them. No cut-off for these calls is given here.
What was measured:
PBMC [1] = assay: Antiinflammatory activity in human PBMC assessed as reduction in anti-CD3/CD28 antibody-stimulated TNF-alpha expression at 250 nM preincubated for 1 hr followed by anti-CD3/CD28 antibody stimulation measured after 24 hrs in presence of KZR-504 by ELISA; type: functional, cell-based
In short: (§1)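 Healthy-donor PBMC, thawed from cryopreservation, 250 000 cells/well in RPMI 1640/5% FBS. Pretreated 1 h at 37 °C with compound alone or combined (0.1% DMSO final), washed 4 times, then stimulated 24 h with anti-CD3 and anti-CD28 antibodies. TNFα and IFNγ in supernatants by electrochemiluminescent ELISA; expressed relative to DMSO-treated controls (n = 6).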

PBMC [2] = assay: Antiinflammatory activity in human PBMC assessed as reduction in anti-CD3/CD28 antibody-stimulated IFN-gamma expression at 250 nM preincubated for 1 hr followed by anti-CD3/CD28 antibody stimulation measured after 24 hrs in presence of KZR-504 by ELISA; type: functional, cell-based; in short: as §1
Mus musculus [3] = assay: Antiarthritic activity in type 2 collagen antibody/LPS induced Balb/c mouse assessed as reduction in disease burden at 5 mg/kg, iv followed by dosing repeat on day 6, 8, 11, 13 and 15 and measured until day 18; type: functional, organism-based
In short: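 CAIA in 7−8 week old female BALB/c mice on breeder chow. Induced with 1.75 mg of a 5-antibody anti-type II collagen cocktail iv on day 0, then 25 μg LPS ip on day 3. Dosed as single iv boluses in 10% (w/v) sulfobutyl ether−β-cyclodextrin/10 mM sodium citrate (pH 3.5); vehicle-treated group included.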

Mus musculus [4] = assay: Antiarthritic activity in type 2 collagen antibody/LPS induced Balb/c mouse assessed as reduction in disease burden at 5 mg/kg, iv followed by dosing repeat on day 6, 8, 11, 13 and 15 and measured until day 18
PBMC [5] = assay: Antiinflammatory activity in human PBMC assessed as reduction in LPS-stimulated TNF-alpha expression at 125 nM preincubated for 1 hr followed by LPS stimulation measured after 24 hrs by ELISA; type: functional, cell-based
In short: (§2)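 Cryopreserved healthy-donor PBMC in RPMI 1640 with 5% heat-inactivated FBS, 250 000 cells/well. Compound (0.1% DMSO final) for 1 h at 37 °C, 5% CO2, then 4 washes with medium. Stimulated with 1 μg/mL LPS for 24 h; supernatant TNFα, IL-6 and IL-12/23p40 by electrochemiluminescent immunoassay. Mean level relative to DMSO controls, n = 6.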

PBMC [6] = assay: Antiinflammatory activity in human PBMC assessed as reduction in LPS-stimulated p40 subunit of […] expression at 125 nM preincubated for 1 hr followed by LPS stimulation measured after 24 hrs by ELISA; type: functional, cell-based; in short: as §2
PBMC [7] = assay: Antiinflammatory activity in human PBMC assessed as reduction in anti-CD3/CD28 antibody-stimulated TNF-alpha expression at 125 nM preincubated for 1 hr followed by anti-CD3/CD28 antibody stimulation measured after 24 hrs in presence of KZR-504 by ELISA; type: functional, cell-based; in short: as §1
PBMC [8] = assay: Antiinflammatory activity in human PBMC assessed as reduction in anti-CD3/CD28 antibody-stimulated IFN-gamma expression at 125 nM preincubated for 1 hr followed by anti-CD3/CD28 antibody stimulation measured after 24 hrs in presence of KZR-504 by ELISA; type: functional, cell-based; in short: as §1
Mus musculus [9] = assay: In vivo inhibition of LMP7 in Balb/c mouse splenocytes at 20 mg/kg, iv followed by dosing repeat on day 6, 8, 11, 13 and 15 and measured on 1 hr post last dose; type: functional, organism-based
In short: (§3)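 BALB/c mice dosed iv bolus in 10% sulfobutyl ether−β-cyclodextrin/10 mM sodium citrate pH 3.5; tissues taken 1 h after administration. Splenocytes strained and red cells lysed; kidney frozen, then bead-homogenized. Hypotonic lysate (20 mM Tris pH 8, 5 mM EDTA) at 1 mg/mL (spleen) or 5 mg/mL (kidney) run in the ProCISE active-site ELISA. Background-subtracted, protein-normalized activity relative to vehicle animals; n = 3.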

Mus musculus [10] = assay: In vivo inhibition of LMP2 in Balb/c mouse splenocytes at 20 mg/kg, iv followed by dosing repeat on day 6, 8, 11, 13 and 15 and measured on 1 hr post last dose; type: functional, organism-based; in short: as §3
Mus musculus [11] = assay: In vivo inhibition of LMP2 in Balb/c mouse splenocytes at 20 mg/kg, iv followed by dosing repeat on day 6, 8, 11, 13 and 15 and co-treated with 5 mg/kg, iv KZR-504 and measured on 1 hr post last dose; type: functional, organism-based; in short: as §3
Mus musculus [12] = assay: In vivo inhibition of proteosome beta 5 in Balb/c mouse kidney at 20 mg/kg, iv followed by dosing repeat on day 6, 8, 11, 13 and 15 and co-treated with 5 mg/kg, iv KZR-504 and measured on 1 hr post last dose; type: functional, organism-based; in short: as §3
[13] = target: T1, Proteasome subunit beta type-10 (Homo sapiens) (UniProt P40306); assay: Inhibition of MECL1 in human PBMC at 125 nM in presence of KZR-504 by ELISA
T1 sequence (whole entry): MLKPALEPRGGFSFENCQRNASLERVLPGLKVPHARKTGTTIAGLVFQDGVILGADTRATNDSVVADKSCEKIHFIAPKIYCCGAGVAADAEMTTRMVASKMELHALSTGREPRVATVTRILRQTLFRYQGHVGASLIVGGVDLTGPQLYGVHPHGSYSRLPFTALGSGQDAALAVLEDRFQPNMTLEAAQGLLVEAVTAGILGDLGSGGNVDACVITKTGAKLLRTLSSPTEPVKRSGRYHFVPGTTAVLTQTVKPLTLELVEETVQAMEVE
In short: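 Cryopreserved healthy-donor human PBMC in RPMI 1640 with 5% heat-inactivated FBS, exposed to compound (0.1% DMSO final) for 1 h at 37 °C, 5% CO2, then washed. Subunit-specific active-site occupancy read by ProCISE: biotinylated active-site probe binding, denaturation, streptavidin capture, subunit-specific antibody and HRP chemiluminescence. Signal normalized to protein and expressed relative to DMSO controls.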

[14] = Toxicity in Balb/c mouse assessed as effect on cage-side observations at 20 mg/kg, iv followed by dosing repeat on day 6, 8, 11, 13 and 15 and co-treated with 5 mg/kg, iv KZR-504 and measured until day 18; type: organism-based; details: in vivo

Question: Which results are given for `Cc1ccc(CC[C@H](NC(=O)[C@H](Cc2ccccc2)NC(=O)[C@H](CC(C)C)NC(=O)CN2CCCCCC2)C(=O)[C@@]2(C)CO2)cc1`?
Answer: Activity (PBMC [1]): inactive; Activity (PBMC [2]): inactive

Question: With `COc1ccc([C@@H](O)[C@H](NC(=O)[C@H](C)NC(=O)CN2CCOCC2)C(=O)N[C@@H](CC2=CCCC2)C(=O)[C@@]2(C)CO2)cc1` [ZETOMIPZOMIB] as the compound, how does the Activity (Mus musculus [3]) read?
Answer: Active

Question: What about the Activity (Mus musculus [4]) of the same compound?
Answer: Active

Question: With `COc1ccc(C[C@H](NC(=O)[C@@H](C)NC(=O)[C@H]2CC[C@H](O)CC2)C(=O)N[C@@H](CC2=CCCC2)C(=O)[C@@]2(C)CO2)cc1` as the compound, how does the Activity (PBMC [5]) read?
Answer: inactive

Question: What about the Activity (PBMC [6]) of the same compound?
Answer: Active

Question: What about the Activity (PBMC [7]) of the same compound?
Answer: Active

Question: And the Activity (PBMC [8])?
Answer: Active

Question: And the inhibition (Mus musculus [9])?
Answer: Active

Question: And the inhibition (Mus musculus [10])?
Answer: Active

Question: What about the inhibition (Mus musculus [11]) of the same compound?
Answer: Active

Question: What about the inhibition (Mus musculus [12]) of the same compound?
Answer: Active

Question: What about the inhibition [13] of the same compound?
Answer: Active

Question: And the Activity [14]?
Answer: Non-Toxic

Source: ChEMBL document CHEMBL4411269, “Required Immunoproteasome Subunit Inhibition Profile for Anti-Inflammatory Efficacy and Clinical Candidate KZR-616 ((2 S,3 R)- N-(( S)-3-(Cyclopent-1-en-1-yl)-1-(( R)-2-methyloxiran-2-yl)-1-oxopropan-2-yl)-3-hydroxy-3-(4-methoxyphenyl)-2-(( S)-2-(2-morpholinoacetamido)propanamido)propenamide)” (J Med Chem, 2018)
